Active and inactive are the calls of the source.
Legend:
Syrian golden hamster [1] = test: Toxicity in high-fat diet fed Syrian hamster assessed as mortality at 50 to 100 mg/kg, po administered for 16 weeks measured over 22 weeks; format: organism-based, Mesocricetus auratus; design: dose 50-100 mg/kg, route oral; settings: in vivo, 3696 h
Syrian golden hamster [2] = test: Toxicity in high-fat diet fed Syrian hamster assessed as change in body weight at 50 to 100 mg/kg, po administered for 16 weeks measured over 22 weeks; format: organism-based, Mesocricetus auratus; design: dose 50-100 mg/kg, route oral; settings: in vivo, 3696 h
Syrian golden hamster [3] = test: Antiatherogenic activity in high-fat diet fed po dosed Syrian hamster assessed as decrease in total LDL electronegativity administered for 16 weeks by agarose gel electrophoresis; format: functional, organism-based; settings: Mesocricetus auratus
In short: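 Total LDL from hamsters fed 16 weeks as chow, HFD, or HFD plus 50 or 100 mg/kg by gavage in 0.5% CMC. LDL isolated by KBr ultracentrifugation with EDTA and nitrogen protection. Samples of 2.5 µg run on 0.7% agarose (90 mM Tris/90 mM boric acid, pH 8.2) at 100 V for 1.4 h to assess electronegativity.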

Syrian golden hamster [4] = test: Antiatherogenic activity in high-fat diet fed po dosed Syrian hamster assessed as decrease in plasma L5 level administered for 16 weeks by fast protein liquid chromatographic analysis; format: functional, organism-based; settings: Mesocricetus auratus
Syrian golden hamster [5] = test: Antiatherogenic activity in high-fat diet fed Syrian hamster assessed as decrease in plasma total cholesterol level at 50 to 100 mg/kg, po administered for 16 weeks by automated analyzer relative to high-fat diet fed control; format: functional, organism-based; settings: Mesocricetus auratus
In short: (§1)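 High-fat-diet hamsters gavaged 50 or 100 mg/kg in 0.5% CMC for 16 weeks (n = 8/group); chow and HFD controls received vehicle. Serum from fasted blood (3000g, 10 min) was assayed for TC, TG, VLDL-C, LDL-C and HDL-C with enzymatic kits on an automated analyzer. Mean ± SD, Student's t-test versus HFD group.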

Syrian golden hamster [6] = test: Antiatherogenic activity in high-fat diet fed Syrian hamster assessed as decrease in plasma very-low-density lipoprotein cholesterol level at 50 to 100 mg/kg, po administered for 16 weeks by automated analyzer relative to high-fat diet fed control; format: functional, organism-based; settings: Mesocricetus auratus; in short: as §1
Syrian golden hamster [7] = test: Antiatherogenic activity in high-fat diet fed Syrian hamster assessed as decrease in plasma low-density lipoprotein cholesterol level at 50 to 100 mg/kg, po administered for 16 weeks by automated analyzer relative to high-fat diet fed control; format: functional, organism-based; settings: Mesocricetus auratus; in short: as §1
Syrian golden hamster [8] = test: Antiatherogenic activity in high-fat diet fed Syrian hamster assessed as decrease in plasma trigylceride level at 50 to 100 mg/kg, po administered for 16 weeks by automated analyzer relative to high-fat diet fed control; format: functional, organism-based; settings: Mesocricetus auratus; in short: as §1
Syrian golden hamster [9] = test: Antiatherogenic activity in high-fat diet fed Syrian hamster assessed as reduction of atherosclerotic lesions size in aortic arch at 50 mg/kg, po administered for 16 weeks by oil red o staining-based assay relative to high-fat diet fed control; format: functional, Mesocricetus auratus; design: scale not given: the % may be the effect or the level left
In short: (§2)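 High-fat-diet hamsters gavaged 50 or 100 mg/kg in 0.5% CMC for 16 weeks (n = 8/group). Aorta from root to mid-descending thoracic segment was fixed in 4% PFA and stained with 0.6% Oil Red O in 60% isopropanol for 30 min. Plaque area was taken as a ratio of total luminal area from stereoscope en face images. Mean ± SD, t-test.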

Syrian golden hamster [10] = test: Antiatherogenic activity in high-fat diet fed Syrian hamster assessed as reduction of atherosclerotic lesions size in aortic arch at 100 mg/kg, po administered for 16 weeks by oil red o staining-based assay relative to high-fat diet fed control; format: functional, Mesocricetus auratus; design: scale not given: the % may be the effect or the level left; in short: as §2
Syrian golden hamster [11] = test: Antiatherogenic activity in high-fat diet fed Syrian hamster assessed as decrease in plasma L5 level at 50 mg/kg, po administered for 16 weeks by fast protein liquid chromatographic analysis (reference value: 13.7%); format: functional, Mesocricetus auratus; design: scale not given: the % may be the effect or the level left
Syrian golden hamster [12] = test: Antiatherogenic activity in high-fat diet fed Syrian hamster assessed as decrease in plasma L5 level at 100 mg/kg, po administered for 16 weeks by fast protein liquid chromatographic analysis (reference value: 13.7%); format: functional, Mesocricetus auratus; design: scale not given: the % may be the effect or the level left
Homo sapiens [13] = species: Homo sapiens; test: Inhibition of L5-induced apoptosis in HAEC preincubated for 30 mins followed by L5 induction measured after 24 hrs by Hoechst 33342 and calcein-AM staining-based fluorescence microscopic analysis; format: functional
In short: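 Subconfluent HAECs pretreated 30 min with vehicle (0.1% DMSO) or agent (0.3, 1, 3 µM), then ± L5 (50 µg/mL; L1 as negative control) for 24 h. Cells stained 10 min with 1 µM Hoechst 33342 plus calcein-AM and imaged by epifluorescence. Condensed or fragmented nuclei were scored as apoptotic; percentage of apoptotic cells from 6 samples, mean ± SD, t-test.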

Syrian golden hamster [14] = test: Antiatherogenic activity in high-fat diet fed Syrian hamster assessed as downregulation of active caspase-3 expression in aorta at 50 to 100 mg/kg, po administered for 16 weeks by immunohistochemical analysis; format: functional, organism-based; settings: Mesocricetus auratus
Homo sapiens [15] = species: Homo sapiens; test: Inhibition of L5-induced caspase-3 activation in HAEC preincubated for 30 mins followed by L5 induction measured after 24 hrs by immunoblot analysis; format: functional
In short: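 HAECs pretreated 30 min with vehicle (0.1% DMSO) or agent (0.3–3 µM), then ± L5 (50 µg/mL) 24 h. Cleaved caspase-3 immunoblot normalized to β-actin relative to vehicle control. Densitometry, n = 4, mean ± SD, Student's t-test.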

[16] = target: Oxidized low-density lipoprotein receptor 1 (Homo sapiens) (UniProt P78380); test: Inhibition of LOX1-induced DiI-L5 endocytosis in HAEC at 3 uM preincubated for 30 mins followed by DiI-L5 treatment measured after 8 hrs by fluorescence microscopic analysis
In short: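 L5 labeled with DiI (1 mg/mL L5 with 80 µM DiI, 37 °C overnight), re-isolated by ultracentrifugation and dialyzed. HAECs were pretreated ± 3 µM agent for 30 min, then given DiI-L5 (50 µg/mL) for 8 h. Internalization was imaged by fluorescence microscopy with Hoechst nuclear counterstain.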

Homo sapiens [17] = species: Homo sapiens; test: Inhibition of L5-induced LOX1 expression in HAEC at 0.3 to 3 uM by immunoblot analysis; format: functional
In short: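 HAECs exposed to agent at the indicated concentrations with L5 (50 µg/mL). LOX-1 immunoblot on lysates, normalized to β-actin relative to untreated control. Densitometry from 4 independent experiments, mean ± SD, Student's t-test.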

[18] = target: Oxidized low-density lipoprotein receptor 1 (Homo sapiens) (UniProt P78380); test: Inhibition of L5-activated LOX1-induced p38 MAPK phosphorylation in HAEC preincubated for 30 mins followed by L5 induction measured after 120 mins by Western blot analysis
In short: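 HAECs pretreated 30 min with TS92 anti-LOX-1 antibody (10 µg/mL), SB203580 (2 µM) or vehicle, then ± L5 or L1 control (50 µg/mL) for 120 min. Phospho-p38 immunoblot normalized to total p38. Densitometry, 4 experiments, mean ± SD.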

[19] = target: MAP kinase p38 (Homo sapiens) (UniProt O15264+Q15759+Q16539+P53778); test: Activation of PI3K/Akt/eNOS signaling in HAEC assessed as inhibition of L5-induced p38 MAPK phosphorylation preincubated for 30 mins followed by L5 induction measured after 120 mins by Western blot analysis in presence of PI3K inhibitor wortmannin, Akt inhibitor, eNOS inhibitor L-NAME; format: protein assay
In short: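 HAECs pretreated 30 min with vehicle (0.1% DMSO), wortmannin (20 nM), Akt inhibitor (2 nM) or L-NAME (0.1 mM), then ± agent (0.3, 1 or 3 µM) 30 min, then L5 (50 µg/mL) 120 min. Phospho-p38 MAPK immunoblot normalized to total p38 MAPK relative to vehicle control. Densitometry, 4 independent experiments, mean ± SD, t-test.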

Homo sapiens [20] = species: Homo sapiens; test: Activation of PI3K/Akt/eNOS signaling in HAEC assessed as inhibition of L5-induced caspase-3 activation preincubated for 30 mins followed by L5 induction measured after 24 hrs by Western blot analysis in presence of PI3K inhibitor wortmannin, Akt inhibitor, eNOS inhibitor L-NAME
In short: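 Primary HAECs (passage 3–4, 2% FBS complete medium) pretreated 30 min with vehicle (0.1% DMSO) or L-NAME (0.1 mM), then 3 µM test agent 30 min, then ± L5 (50 µg/mL) 24 h. Active caspase-3 measured by immunoblot on 50 µg lysate, normalized to β-actin relative to vehicle control. Densitometry, n = 4, mean ± SD, Student's t-test.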

[21] = target: T1, Nitric oxide synthase 3 (Homo sapiens) (UniProt P29474); test: Induction of eNOS phosphorylation in HAEC at 3 uM after 10 to 30 mins by Western blot analysis
T1 sequence (whole entry): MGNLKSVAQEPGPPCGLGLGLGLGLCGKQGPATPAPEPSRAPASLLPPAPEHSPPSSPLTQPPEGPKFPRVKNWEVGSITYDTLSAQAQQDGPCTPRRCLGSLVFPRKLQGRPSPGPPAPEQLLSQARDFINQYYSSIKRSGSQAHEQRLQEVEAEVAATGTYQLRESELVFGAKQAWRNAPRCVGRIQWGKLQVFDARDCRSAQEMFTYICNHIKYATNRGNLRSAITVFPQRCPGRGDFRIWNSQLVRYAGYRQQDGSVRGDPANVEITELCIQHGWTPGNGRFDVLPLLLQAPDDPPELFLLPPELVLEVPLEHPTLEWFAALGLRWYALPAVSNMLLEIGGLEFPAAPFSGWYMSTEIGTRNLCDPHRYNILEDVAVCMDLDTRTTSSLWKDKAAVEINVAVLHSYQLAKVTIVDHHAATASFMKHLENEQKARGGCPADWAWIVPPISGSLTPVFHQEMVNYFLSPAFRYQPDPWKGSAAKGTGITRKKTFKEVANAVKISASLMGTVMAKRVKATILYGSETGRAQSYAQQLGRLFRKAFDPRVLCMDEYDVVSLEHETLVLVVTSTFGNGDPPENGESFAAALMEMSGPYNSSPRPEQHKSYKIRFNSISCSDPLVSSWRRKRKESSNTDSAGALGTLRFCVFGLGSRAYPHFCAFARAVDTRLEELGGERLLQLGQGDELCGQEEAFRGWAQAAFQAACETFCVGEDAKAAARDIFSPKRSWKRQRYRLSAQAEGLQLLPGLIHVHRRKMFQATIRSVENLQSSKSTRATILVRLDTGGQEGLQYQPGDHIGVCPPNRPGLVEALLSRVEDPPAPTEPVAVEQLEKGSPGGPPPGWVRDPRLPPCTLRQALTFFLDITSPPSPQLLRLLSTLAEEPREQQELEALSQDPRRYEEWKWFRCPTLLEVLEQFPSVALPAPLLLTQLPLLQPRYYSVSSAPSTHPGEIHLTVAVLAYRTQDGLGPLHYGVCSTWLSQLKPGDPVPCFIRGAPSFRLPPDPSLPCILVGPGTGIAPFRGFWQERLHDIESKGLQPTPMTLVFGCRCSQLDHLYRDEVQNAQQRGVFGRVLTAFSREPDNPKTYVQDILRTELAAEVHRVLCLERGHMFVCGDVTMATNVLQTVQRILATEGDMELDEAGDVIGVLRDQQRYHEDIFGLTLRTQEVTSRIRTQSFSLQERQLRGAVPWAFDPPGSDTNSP
In short: (§3)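 HAECs treated with 3 µM agent or vehicle (0.1% DMSO) for 10, 30, 60, 120 and 240 min. Lysates were immunoblotted for p-eNOS and p-Akt, normalized to total eNOS or Akt relative to vehicle control. Densitometry, 4 independent experiments, mean ± SD, Student's t-test.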

[22] = target: T1, Nitric oxide synthase 3 (Homo sapiens); test: Induction of eNOS phosphorylation in HAEC at 3 uM after 60 to 240 mins by Western blot analysis; in short: as §3
Homo sapiens [23] = species: Homo sapiens; test: Induction of Akt phosphorylation in HAEC at 3 uM after 10 to 30 mins by Western blot analysis; in short: as §3
Homo sapiens [24] = species: Homo sapiens; test: Induction of Akt phosphorylation in HAEC at 3 uM after 60 to 240 mins by Western blot analysis; in short: as §3
[25] = target: T1, Nitric oxide synthase 3 (Homo sapiens); test: Induction of eNOS phosphorylation in HAEC at 3 uM measured at 30 mins by Western blot analysis in presence of wortmannin and Akt inhibitor
In short: (§4)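 HAECs pretreated 30 min with vehicle (0.1% DMSO), 20 nM wortmannin or 2 nM Akt inhibitor, then ± 3 µM agent for 30 min. p-Akt and p-eNOS were immunoblotted and normalized to β-actin relative to vehicle control. Densitometry, n = 4 independent experiments, mean ± SD, t-test.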

Homo sapiens [26] = species: Homo sapiens; test: Induction of Akt phosphorylation in HAEC at 3 uM measured at 30 mins by Western blot analysis in presence of wortmannin and Akt inhibitor; in short: as §4
Homo sapiens [27] = species: Homo sapiens; test: Reversal of L5-induced Akt dephosphorylation in HAEC at 3 uM preincubated for 30 mins followed by L5 induction measured after 24 hrs by Western blot analysis
In short: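 HAECs pretreated 30 min with vehicle (0.1% DMSO) or 3 µM agent, then ± L5 (50 µg/mL) for 24 h. p-Akt immunoblot normalized to β-actin relative to vehicle control. Densitometry, 4 independent experiments, mean ± SD, Student's t-test.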

Oc1ccc2c(c1)OCO2
47.3%: Activity (Syrian golden hamster [10])
31.5%: Activity (Syrian golden hamster [9])
inactive: inhibition [19] | inhibition (Homo sapiens [20]) | Activity [22] | Activity (Homo sapiens [24]) | Activity [25] | Activity (Homo sapiens [26])
active: Activity (Syrian golden hamster [3]) Dose-dependent effect | Activity (Syrian golden hamster [4]) Dose-dependent effect | Activity (Syrian golden hamster [5]) | Activity (Syrian golden hamster [6]) | Activity (Syrian golden hamster [7]) | Activity (Syrian golden hamster [8]) | inhibition (Homo sapiens [13]) Dose-dependent effect | Activity (Syrian golden hamster [14]) | inhibition (Homo sapiens [15]) Dose-dependent effect | inhibition [16] | inhibition (Homo sapiens [17]) | inhibition [18] Dose-dependent effect | Activity [21] | Activity (Homo sapiens [23]) | Activity (Homo sapiens [27])
9.5%: Activity (Syrian golden hamster [11])
5.7%: Activity (Syrian golden hamster [12])
Non-toxic: Activity (Syrian golden hamster [1]) | Activity (Syrian golden hamster [2])

From ChEMBL document CHEMBL3421557, “Sesamol reduces the atherogenicity of electronegative L5 LDL in vivo and in vitro” (J Nat Prod, 2015)
